Screens deposited in PubChem by several laboratories.
APJ antag – APJ receptor antagonism | P35414 | inhibition, % at 20 µM | 330,000 compounds, 0.32% hits | CHO-K1 APJ beta-arrestin complementation, luminescence;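 active = inhibition above about 40% at 20 µM, limit read from the data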;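 also: cells challenged with 10 nM apelin-13 agonist together with compound; plate controls were apelin-13 plus DMSO wells for no effect and DMSO wells lacking apelin-13 for full effect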
Target sequence (P35414 whole entry, looked up): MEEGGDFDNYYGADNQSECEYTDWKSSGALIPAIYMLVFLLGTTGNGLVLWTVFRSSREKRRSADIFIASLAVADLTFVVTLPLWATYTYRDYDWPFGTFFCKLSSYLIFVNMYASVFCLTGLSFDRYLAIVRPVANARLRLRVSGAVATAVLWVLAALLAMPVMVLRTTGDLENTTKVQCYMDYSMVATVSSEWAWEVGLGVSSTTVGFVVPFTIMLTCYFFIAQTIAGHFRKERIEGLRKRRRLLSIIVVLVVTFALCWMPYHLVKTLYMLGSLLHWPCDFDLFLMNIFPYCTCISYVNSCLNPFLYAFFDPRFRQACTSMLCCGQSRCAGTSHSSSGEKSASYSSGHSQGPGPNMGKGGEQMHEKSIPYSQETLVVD
APJ ag – APJ receptor agonism; P35414; CHO-K1 APJ PathHunter beta-arrestin, luminescence; 0% DMSO wells, 100% apelin; activation, % at 20 µM; 330,000 compounds, 0.11% hits; AID 2520;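 active = activation more than six SD over the plate average, tested at 20 µM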;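 also: 0% = DMSO alone and 100% = apelin-13 at 10 nM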
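Incubation: overnight seeding, 90 min compound at 25 °C, 1 h detection; test system: PathHunter CHO-K1 APJ (AGTRL-1) beta-arrestin reporter cells; amount: 1000 cells/well; doses: one dose, 20 µM compound, 1% DMSO; measured by: beta-gal luminescence; measure: agonist-driven arrestin binding to APJ; benchmarks: negative DMSO alone, positive Apelin-13 at 10 nM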
EBI2 antag – EBI2 (human) antagonism | EBI2 beta-arrestin recruitment, luminescence, 7a,25-OHC stimulated | 360,000 compounds, 0.81% hits | P32249 | AID 651636 | inhibition, % at 5 µM; in the data active = inhibition above about 38%;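 also: enzyme fragment complementation signal reports receptor beta-arrestin coupling in cells; 0% = agonist plus DMSO wells and 100% = wells without agonist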
Target sequence (P32249 whole entry, looked up, the tested form may be a part): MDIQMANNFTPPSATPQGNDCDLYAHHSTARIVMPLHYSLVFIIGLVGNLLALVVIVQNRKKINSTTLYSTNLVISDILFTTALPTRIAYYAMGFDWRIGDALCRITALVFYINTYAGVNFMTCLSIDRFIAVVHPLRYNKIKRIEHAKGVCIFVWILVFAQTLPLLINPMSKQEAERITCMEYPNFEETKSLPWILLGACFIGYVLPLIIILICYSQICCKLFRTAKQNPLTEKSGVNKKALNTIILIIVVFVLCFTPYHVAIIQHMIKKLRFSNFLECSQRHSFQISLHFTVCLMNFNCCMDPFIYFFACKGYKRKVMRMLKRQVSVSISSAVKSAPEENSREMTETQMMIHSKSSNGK
FXN GAA850 act – increases GAA850 frataxin promoter reporter activity; activation, % at 6 µM; HEK293 lucGAA850 FXN promoter luciferase reporter, 24 h; percent of 10 µM SAHA response; 360,000 compounds, 0.56% hits; AID 540364;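 active = activation above the average of all compounds screened plus 3 SD, cutoff fixed separately per campaign, cut at about 7.5% in these data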;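 also: 0% = DMSO wells and 100% = 10 µM SAHA wells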
CXCR6 inh – blocks human CXCR6 beta-arrestin recruitment | O00574 | CHO-K1 PathHunter CXCR6 beta-arrestin, luminescence | inhibition, % at 20 µM | 360,000 compounds, 0.36% hits; in the data active = inhibition above about 34%, passing the limit was not always enough;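 also: antagonist mode with CXCL16 agonist at 10 nM final; 0% = 10 nM CXCL16 with DMSO and 100% = unstimulated wells without agonist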
CCR6 antag – blocks CCL20-driven beta-arrestin recruitment at human CCR6. CHO-K1 CCR6 PathHunter beta-arrestin, luminescence, CCL20-stimulated. inhibition, % at 20 µM. P51684. 340,000 compounds, 0.49% hits;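 active = compounds whose inhibition of the agonist-driven luminescence signal at 20 µM reaches about 50%, limit read from the data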;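 also: cells stimulated with CCL20 at 14 nM final; plate controls were DMSO with CCL20 for no effect and DMSO without agonist for full effect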
EBI2 conf – confirmation of human EBI2 receptor antagonists | shares compounds with EBI2 antag | EBI2 beta-arrestin luminescence, 7a,25-OHC antagonism | 2,400 compounds, 29% hits | inhibition, % at 5 µM;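 active = inhibition of at least 50%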
EBI2 agonist – EBI2 agonism counter-screen | 2,400 tested, under 10 active | shares compounds with EBI2 antag | activation, % at 5 µM | EBI2-expressing cells, agonist mode, luminescence, 60 min; 0% vehicle, 100% 7α,25-dihydroxycholesterol control;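 active = activation of at least 50%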
bGal counter – beta-galactosidase inhibition counter-screen; inhibition, % at 5 µM; shares compounds with EBI2 antag; AID 652176; purified beta-galactosidase, luminescent Galacton Star, 15 min; 2,400 compounds, 1% hits;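 active = replicate-average signal at least 3 plate SD below neutral wells, shown as high inhibition, flagging enzyme-inhibiting false positives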;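 also: 0% = DMSO wells with enzyme and 100% = wells lacking enzyme; higher means stronger loss of beta-gal luminescence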
The depositor's hits bear a star; nt = no result shown. Most compounds without a hit are left out; they make up all but 2% or so of the library.

SMILES | APJ antag | APJ ag | EBI2 antag | FXN GAA850 act | CXCR6 inh | CCR6 antag | EBI2 conf | EBI2 agonist | bGal counter
COc1cc(/C=C/C(=O)Nc2ccc(C(C)=O)cc2)cc(OC)c1OC | 9 | -2 | -17 | 2 | -9 | -3 | nt | nt | nt
CCCCn1nnnc1C(c1ccccc1)N1CCN(C/C=C/c2ccccc2)CC1 (centres undefined) | nt | nt | 46* | nt | -3 | nt | 22 | -1 | -11
CC(C)N1CCc2c(sc(NC(=O)c3ccc4ccccc4c3)c2C(N)=O)C1 | 13 | -4 | -6 | 3 | 12 | 17 | nt | nt | nt
COc1ccc(N2CCN(C(=O)c3csc4ccccc34)CC2)cc1 | 9 | -4 | 53* | 2 | -2 | 15 | 39 | 0 | 10
CC(=O)c1ccc(Nc2ccc(-c3ccccc3F)nn2)cc1 | -10 | -2 | 42* | 7 | -7 | 5 | 26 | -2 | -5
CCN(CC)c1ccc2nc3ccccc3[n+](CC)c2c1 | 29 | -6 | 4 | -6 | 21 | 40 | nt | nt | nt
COc1ccc(NC(=O)c2cc3ccccc3cc2OC)cc1 | 18 | -5 | 65* | 6 | -2 | 11 | 36 | 1 | 5
COc1ccc(C2=CC(=O)CC(c3ccc(OC)cc3)C2)cc1 (centres undefined) | 11 | -4 | 51* | 2 | -1 | 24 | 29 | -2 | -13
CC(NC(=O)C1CCN(C(=O)Nc2ccccc2)CC1)c1ccc(Cl)cc1 (centres undefined) | 3 | -1 | 46* | -1 | -4 | 5 | 32 | 2 | 2
CCOc1ccc(NC(=S)N(CCc2ccncc2)C(C)C)cc1 | -4 | -2 | 52* | 0 | -1 | -5 | 7 | -1 | 4
Cc1ccc(/C=C/C(=O)c2ccc(C)cc2)cc1 | -2 | -2 | 61* | 2 | 1 | 1 | 66* | 2 | 2
O=C(Nc1ccccc1N1CCCCC1)C1CCN(C(=O)c2ccc(Cl)cc2)CC1 | 18 | -8 | 58* | 1 | -1 | 12 | 6 | 2 | -11
COc1ccc(C(=O)C2CCN(CC(=O)Nc3ccc(C)cc3)CC2)cc1 | -8 | 1 | 24 | 3 | -2 | 11 | nt | nt | nt
CCOc1ccc(NC(=S)N(CCOC)C(C)c2ccco2)cc1 (centres undefined) | 3 | -2 | 55* | 0 | 9 | 10 | 13 | 0 | 5
Cc1ccc(S(=O)(=O)N2C[C@H]3N(C(=O)OC(C)C)N(C(=O)OC(C)C)C[C@H](OC(=O)Nc4cccs4)[C@@]3(O)C2)cc1 | nt | nt | 3 | -8 | -6 | nt | nt | nt | nt
COc1ccc(CC(=O)N2CCC(c3ccccc3)C2)cc1 (centres undefined) | -3 | -3 | 48* | 1 | -7 | 4 | 43 | 0 | 6
O=Cc1c(NCCc2ccc(F)cc2)c2ccccc2[nH]c1=O | 16 | 0 | 45* | -3 | 4 | 11 | 4 | -1 | -9
Cc1cc2nc(-c3ccc(SCc4ccccc4C#N)nc3)[nH]c2cc1C | -18 | 4 | 50* | 1 | 6 | 8 | 37 | -1 | 9
O=C(O)c1ccc(-c2noc(-c3ccccc3F)n2)cc1 | 11 | 1 | 3 | 1 | 2 | 2 | nt | nt | nt
COCC(=O)N1C[C@H](C)[C@H](OC)CN(C)C(=O)c2cc(NC(=O)Nc3cccc(F)c3)ccc2OC[C@@H]1C | nt | nt | -12 | nt | nt | nt | nt | nt | nt
C=C(C)C1Cc2c(C)nn(-c3cccc4ccccc34)c2C1 (centres undefined) | 17 | -2 | 32* | 0 | -3 | 10 | 41 | -1 | 8
N#C/C(=C\c1ccccc1)C(=O)Nc1cc(S(=O)(=O)N2CCOCC2)ccc1N1CCCC1 | 4 | 7 | 75* | 1 | 0 | 20 | 66* | -1 | -13
C=CC[C@@H](CC(=O)NCCO)C(=O)N[C@@H](COC(=O)[C@@H](CC=C)CC(=O)OC(C)(C)C)Cc1c[nH]c2ccccc12 | -14 | 1 | 0 | -9 | -6 | -1 | nt | nt | nt
O=S(=O)(c1ccccc1)N1CCN(CC(O)COc2ccc3c(c2)CCC3)CC1 (centres undefined) | 10 | 1 | 83* | 3 | -1 | -2 | 69* | 2 | -4
Cc1ccc(C2(c3ccccc3)NC(=O)N(CC(=O)NCc3ccccc3)C2=O)cc1C (centres undefined) | -3 | 6 | 2 | -1 | 4 | 14 | nt | nt | nt
SMILES | APJ antag | APJ ag | EBI2 antag | FXN GAA850 act | CXCR6 inh | CCR6 antag | EBI2 conf | EBI2 agonist | bGal counter
Cn1ccc2ccc(C3=CC(=O)C[C@H](c4ccc(F)cc4)C3)cc21 | 27 | -3 | 55* | 1 | 7 | 6 | 48 | -1 | -3
COc1ccc(S(=O)(=O)N2CCC(C(=O)NCc3ccc(C)cc3)CC2)cc1 | 7 | 1 | 66* | 0 | 3 | 12 | 55* | 2 | 8
CCOc1ccc(CCNC(=O)CSCC(=O)Nc2ccc(OC)cc2)cc1OCC | 0 | -5 | 1 | -1 | 2 | 8 | nt | nt | nt
COc1ccc([C@H]2CC(=O)C=C(c3cccc(NC(C)=O)c3)C2)cc1 | -18 | -2 | 0 | 2 | 8 | 7 | nt | nt | nt
N#C/C(=C\c1ccc(N2CCOCC2)o1)c1nc2ccccc2[nH]1 | -19 | 0 | 5 | 1 | -2 | 33 | nt | nt | nt
O=C(NCc1ccccc1)c1ccc(C(=O)NCc2ccccc2)cc1 | nt | nt | 47* | 0 | 8 | 2 | 1 | -1 | -11
CCCCCCCCN1C(=O)[C@H](CC(=O)NCCCOCCCC)C[C@@]2(C(=O)OC)CCCCC=C12 | nt | nt | 15 | nt | 6 | nt | nt | nt | nt
COc1ccccc1-c1ccc(Nc2ccc(C(=O)N3CCOCC3)cc2)nn1 | -1 | 3 | -19 | -1 | -8 | 5 | nt | nt | nt
O=C(O)c1ccc(Cl)c(NCc2cccs2)c1 | 13 | -2 | 10 | 1 | -1 | 7 | nt | nt | nt
O=C(CSc1ccc(Br)cc1)Nc1ccccc1N1CCOCC1 | 2 | -7 | 43* | 1 | -3 | 10 | 42 | 1 | 6
Cc1cc(-n2c(C)cc(C(=O)COc3ccc(Cl)cc3C(N)=O)c2C)no1 | -4 | 0 | 16 | -1 | -5 | 19 | nt | nt | nt
CN(C)S(=O)(=O)c1ccc(Cl)c(C(=O)NNC(=O)c2ccc3c(c2)OCO3)c1 | 6 | -1 | 0 | 0 | -7 | 13 | nt | nt | nt
COc1cccc(/C=C/C(=O)c2ccc(NS(=O)(=O)c3ccc(C)cc3)cc2)c1 | 16 | -3 | 62* | 3 | 16 | 23 | 45 | 0 | 6
